Legend:
PC-3 [1] = experiment: inhibition against prostate PC-3 cell line; type: functional; conditions: Homo sapiens
HCT-116 = experiment: Concentration required to achieve total growth inhibition against colon HCT116 cancer cell line; type: functional; conditions: Homo sapiens
NCI/ADR-RES [2] = experiment: inhibition against breast NCI/ ADR-RES cancer cell line; type: functional; conditions: Homo sapiens
Jurkat [3] = experiment: Tested for apoptosis in jurkat cells at a concentration of 30 uM of the compound; type: functional, Homo sapiens
In short: (§1)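 Jurkat cells (>98% viable, <2% background apoptosis) at 1 × 10⁶ cells/mL were exposed to 0–100 μM drug (DMSO) for 24 h at 37 °C in 5% CO₂. Nuclei were stained with 50 μM propidium iodide and 0.1% Triton-X in HBSS for 10 min at 37 °C, then scored as apoptotic by flow cytometry. Triplicate incubations in one experiment, mean ± SD; Kruskal–Wallis test versus DMSO control.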

Malme-3M [4] = experiment: Concentration required to achieve total growth inhibition against melanoma MALME-3M cell line; type: functional; conditions: Homo sapiens
MOLT-4 [5] = experiment: Concentration required to achieve total growth inhibition against leukemia MOLT-4 cell line; type: functional; conditions: Homo sapiens
HL-60 [6] = experiment: Concentration of the drug required to achieve 50% cytotoxicity against leukemia HL-60(TB) cell line; type: functional; conditions: Homo sapiens, read-out: LC50 (the source's name)
Malme-3M [7] = experiment: inhibition against melanoma MALME-3M cell line; type: functional; conditions: Homo sapiens
HCT-15 [8] = experiment: Concentration required to achieve total growth inhibition against colon HCT-15 cancer cell line; type: functional; conditions: Homo sapiens
UACC-62 = experiment: Concentration required to achieve total growth inhibition against melanoma UACC-62 cell line; type: functional; conditions: Homo sapiens
T47D = experiment: inhibition against breast T-47D cancer cell line; type: functional; conditions: Homo sapiens
SR = experiment: inhibition against leukemia SR cell line; type: functional; conditions: Homo sapiens
K562 [9] = experiment: inhibition against leukemia K-562 cell line; type: functional; conditions: Homo sapiens
Malme-3M [10] = experiment: Concentration of the drug required to achieve 50% cytotoxicity against melanoma MALME-3M cell line; type: cell-based; conditions: human
SK-MEL-5 = experiment: Concentration required to achieve total growth inhibition against melanoma SK-MEL-5 cell line; type: functional; conditions: Homo sapiens
PC-3 [11] = experiment: Concentration of the drug required to achieve 50% cytotoxicity against prostate PC-3 cell line; type: cell-based; conditions: human
HL-60 [12] = experiment: Concentration required to achieve total growth inhibition against leukemia HL-60(TB) cell line; type: functional; conditions: Homo sapiens
Jurkat [13] = experiment: Inhibitory concentration against jurkat cells; type: functional, cell-based; conditions: Homo sapiens
In short: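 HL60 (2.5 × 10⁴/well) or Jurkat (1 × 10⁵/well) in RPMI-1640 with 10% FBS and 1% L-glutamine, 5% CO2, 37 °C. Exposed to 10⁻¹⁰–10⁻⁴ M for 72 h, final DMSO below 0.5% v/v. [3H]-thymidine (0.5 μCi) added for the final 24 h. Incorporation counted by β-scintillation.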

K562 [14] = experiment: Concentration required to achieve total growth inhibition against leukemia K-562 cell line; type: functional; conditions: Homo sapiens
KM12 [15] = experiment: inhibition against colon KM12 cancer cell line; type: functional; conditions: Homo sapiens
KM12 [16] = experiment: Concentration required to achieve total growth inhibition against colon KM12 cancer cell line; type: functional; conditions: Homo sapiens
SW-620 [17] = experiment: inhibition against colon SW-620 cancer cell line; type: functional; conditions: Homo sapiens
SW-620 [18] = experiment: Concentration of the drug required to achieve 50% cytotoxicity against colon SW-620 cancer cell line; type: cell-based; conditions: human
HL-60 [19] = experiment: inhibition against leukemia HL-60(TB) cell line; type: functional; conditions: Homo sapiens
LOX IMVI [20] = experiment: Concentration required to achieve total growth inhibition against melanoma LOX IMVI cell line; type: functional; conditions: Homo sapiens
[21] = Concentration of the drug required to achieve 50% cytotoxicity against leukemia CCRF-CEM cell line; type: functional; conditions: Homo sapiens, read-out: LC50 (the source's name)
Jurkat [22] = experiment: Tested for apoptosis in jurkat cells at a concentration of 0.3 uM of the compound; type: functional, Homo sapiens; in short: as §1
Plasmodium falciparum = experiment: In vitro antimalarial activity against Plasmodium falciparum HB3 by [3H]hypoxanthine uptake; type: functional, organism-based
LOX IMVI [23] = experiment: Concentration of the drug required to achieve 50% cytotoxicity against melanoma LOX IMVI cell line; type: cell-based; conditions: human
MOLT-4 [24] = experiment: Concentration of the drug required to achieve 50% cytotoxicity against leukemia MOLT-4 cell line; type: functional; conditions: Homo sapiens, read-out: LC50 (the source's name)
MCF7 = experiment: inhibition against breast MCF-7 cancer cell line; type: functional; conditions: Homo sapiens
HCT-15 [25] = experiment: inhibition against colon HCT-15 cancer cell line; type: functional; conditions: Homo sapiens
Jurkat [26] = experiment: Tested for apoptosis in jurkat cells at a concentration of 1 uM of the compound; type: functional, Homo sapiens; in short: as §1
COLO 205 = experiment: Concentration required to achieve total growth inhibition against colon COLO 205 cancer cell line; type: functional; conditions: Homo sapiens
CCRF-CEM = experiment: Concentration required to achieve total growth inhibition against leukemia CCRF-CEM cell line; type: functional; conditions: Homo sapiens
HCT-15 [27] = experiment: Concentration of the drug required to achieve 50% cytotoxicity against colon HCT-15 cancer cell line; type: functional; conditions: Homo sapiens, read-out: LC50 (the source's name)
NCI/ADR-RES [28] = experiment: Concentration of the drug required to achieve 50% cytotoxicity against breast NCI/ ADR-RES cancer cell line; type: cell-based; conditions: human

C[C@H]1[C@@H](CCOP(=O)(OCC[C@H]2O[C@@H]3OC4(C)CC[C@H]5[C@H](C)CC[C@@H]([C@H]2C)[C@@]35OO4)Oc2ccccc2)O[C@@H]2OC3(C)CC[C@H]4[C@H](C)CC[C@@H]1[C@@]24OO3 (single isomer, unassigned)
GI50 (PC-3 [1]): < 0.01 µM
TGI (HCT-116): > 100 µM
GI50 (NCI/ADR-RES [2]): 0.5 µM
Activity (Jurkat [3]): 17.3%
TGI (Malme-3M [4]): 30.8 µM
TGI (MOLT-4 [5]): 11.9 µM
CC50 (HL-60 [6]): > 100 µM
GI50 (Malme-3M [7]): 0.194 µM
TGI (HCT-15 [8]): > 100 µM
TGI (UACC-62): 21.8 µM
GI50 (T47D): 0.0256 µM
GI50 (SR): < 0.01 µM
GI50 (K562 [9]): < 0.01 µM
LC50 (Malme-3M [10]): > 100 µM
TGI (SK-MEL-5): 2.25 µM
LC50 (PC-3 [11]): > 100 µM
TGI (HL-60 [12]): 2.23 µM
IC50 (Jurkat [13]): 13.2 µM
TGI (K562 [14]): 100 µM
GI50 (KM12 [15]): < 0.01 µM
TGI (KM12 [16]): 17.9 µM
GI50 (SW-620 [17]): < 0.01 µM
LC50 (SW-620 [18]): > 100 µM
GI50 (HL-60 [19]): 0.0115 µM
TGI (LOX IMVI [20]): 15.6 µM
CC50 [21]: > 100 µM
Activity (Jurkat [22]): 7.3%
IC50 (Plasmodium falciparum): 0.00018 µM
LC50 (LOX IMVI [23]): > 100 µM
CC50 (MOLT-4 [24]): > 100 µM
GI50 (MCF7): 0.106 µM
GI50 (HCT-15 [25]): < 0.01 µM
Activity (Jurkat [26]): 8.9%
TGI (COLO 205): 0.17 µM
TGI (CCRF-CEM): 56 µM
CC50 (HCT-15 [27]): > 100 µM
LC50 (NCI/ADR-RES [28]): > 100 µM
